Data on 15 compounds can be found in ChEMBL document CHEMBL1152230, “Synthesis of (3,4-dimethoxyphenoxy)alkylamino acetamides as orexin-2 receptor antagonists” (Bioorg Med Chem Lett, 2008).

Molecules are shown by their SMILES. The source made the active and inactive calls. No cut-off for these calls is given here.

In assay [1] the target is T1, Orexin receptor type 2 (Homo sapiens, UniProt O43614).
T1 sequence (O43614 whole entry): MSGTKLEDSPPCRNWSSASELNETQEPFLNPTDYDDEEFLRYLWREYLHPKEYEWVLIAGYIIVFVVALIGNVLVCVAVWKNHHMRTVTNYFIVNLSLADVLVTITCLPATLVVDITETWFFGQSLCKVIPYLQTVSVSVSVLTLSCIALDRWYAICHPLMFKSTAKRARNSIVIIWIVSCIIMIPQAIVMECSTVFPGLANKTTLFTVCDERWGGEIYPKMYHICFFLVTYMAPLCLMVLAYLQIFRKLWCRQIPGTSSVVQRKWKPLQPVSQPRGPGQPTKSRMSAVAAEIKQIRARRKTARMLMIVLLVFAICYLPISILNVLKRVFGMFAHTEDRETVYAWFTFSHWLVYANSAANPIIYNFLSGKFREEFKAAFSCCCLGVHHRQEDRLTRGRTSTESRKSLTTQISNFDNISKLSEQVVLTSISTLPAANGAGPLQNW
The assay can be described thus: Antagonist activity at human OX2 receptor expressed in HEK293 cells assessed as inhibition of human orexin-A-stimulated calcium release by FLIPR assay. It counts as functional, cell-based. The gist of the method: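 HEK293/OX2-R cells, 20,000/well, were grown 24 h at 37 °C. They were loaded with Calcium 3 no-wash dye in HBSS/20 mM HEPES pH 7.5/BSA with 2.5 mM probenecid final, for 30 min at 37 °C, then 30-90 min at room temperature. FLIPR fluorescence was read for 125 s.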

Assay [2] deals with T2, Orexin receptor type 2 (Homo sapiens) (UniProt O43614).
T2 sequence (whole entry): T1 sequence (O43614 whole entry)
The experiment in a line: Agonist activity at human OX2 receptor expressed in HEK293 cells assessed as effect on human orexin-A-stimulated calcium release by FLIPR assay. The assay is classed as functional, cell-based.

Regarding `COc1ccc(OCCN(CC(=O)NCC(C)C)Cc2ccc(F)cc2)cc1OC`, the IC50 in assay [1] (read-out: pIC50 (converted)) was 562 nM. For the same compound, the outcome in assay [2] was inactive.

Consider `COc1ccc(OCCN(CC(=O)NCc2ccccc2)Cc2ccc(F)c(F)c2)cc1OC`, for which the IC50 is < 30 nM in assay [1] (read-out: IC50) and 18.6 nM in assay [1] (read-out: pIC50 (converted)). Besides, in assay [2], the outcome was inactive.

Turning to `COc1ccc(OCCN(CC(=O)NCc2ccccc2Cl)Cc2ccc(F)c(F)c2)cc1OC`, the IC50 in assay [1] (read-out: pIC50 (converted)) is 81.3 nM. For the same compound, the outcome in assay [2] was inactive.

In the case of `COc1ccc(OCCN(CC(=O)NCC(C)C)Cc2ccc(F)c(F)c2)cc1OC`, the IC50 in assay [1] (read-out: pIC50 (converted)) was 229 nM. Also, the result in assay [2] was inactive.

Regarding `COc1ccc(OCCN(CC(=O)NCC(C)C)Cc2ccccc2)cc1OC`, in assay [1] (read-out: pIC50 (converted)), the IC50 was 302 nM. Further, in assay [2], the result was inactive.

For `COc1ccc(OCCN(CC(=O)NCc2ccccc2)Cc2ccccc2)cc1OC`, the IC50 is < 30 nM in assay [1] (read-out: IC50) and 25.1 nM in assay [1] (read-out: pIC50 (converted)). Also, in assay [2], the outcome was inactive.

With `COc1ccc(OCCN(CC(=O)NCC(C)C)Cc2cccs2)cc1OC`, in assay [1] (read-out: pIC50 (converted)), the IC50 was 324 nM. Moreover, the outcome in assay [2] was inactive.

`COc1ccc(OCCN(CC(=O)NCc2ccccc2Cl)Cc2ccc(F)cc2)cc1OC`: in assay [1] (read-out: pIC50 (converted)), the IC50 is 138 nM. Also, in assay [2], the outcome was inactive.

For `COc1ccc(OCCCN(CC(=O)NCc2ccccc2)Cc2cccs2)cc1OC`, the IC50 in assay [1] (read-out: pIC50 (converted)) was 132 nM. Besides, the outcome in assay [2] was inactive.

Consider `COc1ccc(OCCN(CC(=O)NCc2ccccc2Cl)Cc2ccccc2)cc1OC`, for which, in assay [1] (read-out: pIC50 (converted)), the IC50 is 151 nM. Further, the outcome in assay [2] was inactive.

With `COc1ccc(OCCCN(CC(=O)NCc2ccccc2)Cc2ccc(F)c(F)c2)cc1OC`, in assay [1] (read-out: pIC50 (converted)), the IC50 was 107 nM. Also, the result in assay [2] was inactive.

For the compound `COc1ccc(OCCCN(CC(=O)NCc2ccccc2)Cc2ccccc2)cc1OC`, the IC50 in assay [1] (read-out: pIC50 (converted)) was 51.3 nM. The outcome in assay [2] was inactive.

For `COc1ccc(OCCN(CC(=O)NCc2ccccc2)Cc2cccs2)cc1OC`, the IC50 in assay [1] (read-out: pIC50 (converted)) is 110 nM. Moreover, the outcome in assay [2] was inactive.

Consider `COc1ccc(OCCN(CC(=O)NCc2ccccc2)Cc2ccc(F)cc2)cc1OC`, for which the IC50 in assay [1] (read-out: IC50) is < 30 nM; in assay [1] (read-out: pIC50 (converted)), 19.5 nM. Besides, the outcome in assay [2] was inactive.

On to `COc1ccc(OCCN(CC(=O)NCc2ccccc2Cl)Cc2cccs2)cc1OC`, for which, in assay [1] (read-out: pIC50 (converted)), the IC50 was 195 nM. The outcome in assay [2] was inactive.
